Test results reported in ChEMBL document CHEMBL1772954, “Antifungal, cytotoxic and SAR studies of a series of N-alkyl, N-aryl and N-alkylphenyl-1,4-pyrrolediones and related compounds” (Bioorg Med Chem, 2011).
Values after ≈ are worked out from the molar mass of the structure shown.

Assays:
[1] = system: MCF7; assay: Cytotoxicity against human MCF7 cells assessed as cell growth after 2 days by sulforhodamine B assay; format: functional; settings: MCF7, 48 h
Outline: (§1)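 NCI cell lines were run by the Monks method: cells were plated with compounds from DMSO stocks and incubated 2 days at 37 °C in 5% CO2, in duplicate. Cells were fixed with cold TCA, stained with 0.4% SRB, and the bound dye was solubilized in 10 mM tris-base and read at 515 nm. The zero-day control was subtracted, and GI50 was taken from the curves.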

[2] = system: NCI-H460; assay: Cytotoxicity against human H460 cells assessed as cell growth after 2 days by sulforhodamine B assay; format: functional; settings: NCI-H460, 48 h; outline: as §1
[3] = system: SF-268; assay: Cytotoxicity against human SF268 cells assessed as cell growth after 2 days by sulforhodamine B assay; format: functional; settings: SF-268, 48 h; outline: as §1
[4] = Cytotoxicity against human erythrocytes assessed as hemolysis by spectrometric analysis; format: cell-based, Erythrocyte
Outline: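 Human heparinized red blood cells were washed in PBS at pH 7.0 and suspended at 4% in sterile 5% glucose. Compounds from DMSO stocks were diluted in 5% glucose to final concentrations of 250 to 0.24 µg/ml and incubated with the cells at 37 °C. Released hemoglobin was read at 540 nm. HC50 is the concentration giving 50% lysis relative to the drug-free value.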

[5] = system: Candida albicans; assay: Antifungal activity against Candida albicans ATCC 10213; format: functional
Outline: (§2)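 CLSI M27-A3 broth microdilution in RPMI-1640 buffered to pH 7.0 with MOPS. Inoculum 1-5 × 10^3 CFU/mL. Compound twofold dilutions from 250 to 0.24 µg/ml, final DMSO <1%. Incubated at 35 °C in a moist, dark chamber and read at 48 h. MIC is the lowest concentration giving total growth inhibition. For MFC, 5 µL from clear wells was plated in duplicate on SDA; MFC is the lowest concentration with no growth.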

[6] = system: Candida tropicalis; assay: Antifungal activity against Candida tropicalis C 131 2000; format: functional; outline: as §2
[7] = system: Saccharomyces cerevisiae; assay: Antifungal activity against Saccharomyces cerevisiae ATCC 9763; format: functional; outline: as §2
[8] = system: Cryptococcus neoformans; assay: Antifungal activity against Cryptococcus neoformans ATCC 32264; format: functional; outline: as §2
[9] = system: Aspergillus fumigatus; assay: Antifungal activity against Aspergillus fumigatus ATCC 26934; format: functional
Outline: (§3)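 Broth microdilution per CLSI M38-A2 in RPMI-1640 with MOPS at pH 7.0. Inoculum 1-5 × 10^3 CFU/mL, with twofold compound dilutions spanning 250-0.24 µg/ml (final DMSO <1%). Plates incubated at 35 °C, moist and dark, and read when the control fungus had grown. MIC is total growth inhibition. MFC comes from subculturing clear wells in duplicate onto SDA.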

[10] = system: Aspergillus flavus; assay: Antifungal activity against Aspergillus flavus ATCC 9170; format: functional; outline: as §3
[11] = system: Aspergillus niger; assay: Antifungal activity against Aspergillus niger ATCC 9029; format: functional; outline: as §3
[12] = system: Nannizzia gypsea; assay: Antifungal activity against Microsporum gypseum C 115 2000; format: functional
Outline: (§4)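 Dermatophytes tested by CLSI M38-A2 microdilution in MOPS-buffered RPMI-1640 at pH 7.0. Inoculum 1-5 × 10^3 CFU/mL; compounds 250 to 0.24 µg/ml in twofold steps, final DMSO <1%. Incubated at 28 °C in a moist, dark chamber and read according to control growth. MIC is the lowest concentration with complete inhibition. MFC is the lowest concentration with no growth after duplicate subculture on SDA.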

[13] = system: Trichophyton rubrum; assay: Antifungal activity against Trichophyton rubrum C 113 2000; format: functional; outline: as §4
[14] = system: Trichophyton mentagrophytes; assay: Antifungal activity against Trichophyton mentagrophytes ATCC 9972; format: functional; outline: as §4

Compound | MIC [5] | MIC [6] | MIC [7] | MIC [8] | MIC [9] | MIC [10] | MIC [11] | MIC [12] | GI50 [1] | GI50 [2] | GI50 [3] | HC50 [4] | MFC [5] | MFC [6] | MFC [7] | MFC [8] | MFC [9] | MFC [10] | MFC [11] | MFC [12] | other results
CC1=CC(=O)N(Cc2ccccc2)C1=O | 62.5 µg/mL (≈ 311 µM) | 125 µg/mL (≈ 621 µM) | 31.2 µg/mL (≈ 155 µM) | 15.6 µg/mL (≈ 77.7 µM) | 31.2 µg/mL (≈ 155 µM) | 62.5 µg/mL (≈ 311 µM) | 62.5 µg/mL (≈ 311 µM) | 3.9 µg/mL (≈ 19.4 µM) | > 10 µg/mL | > 10 µg/mL | > 10 µg/mL | > 250 µg/mL | 125 µg/mL (≈ 621 µM) | 250 µg/mL (≈ 1240 µM) | 62.5 µg/mL (≈ 311 µM) | 31.2 µg/mL (≈ 155 µM) | 62.5 µg/mL (≈ 311 µM) | 125 µg/mL (≈ 621 µM) | 125 µg/mL (≈ 621 µM) | 7.81 µg/mL (≈ 38.8 µM) | MFC [13]: 7.81 µg/mL (≈ 38.8 µM); MIC [13]: 3.9 µg/mL (≈ 19.4 µM); MFC [14]: 31.2 µg/mL (≈ 155 µM); MIC [14]: 31.2 µg/mL (≈ 155 µM)
CC1=CC(=O)N(CCc2ccccc2)C1=O | 62.5 µg/mL (≈ 290 µM) | 125 µg/mL (≈ 581 µM) | 31.2 µg/mL (≈ 145 µM) | 31.2 µg/mL (≈ 145 µM) | 31.2 µg/mL (≈ 145 µM) | 62.5 µg/mL (≈ 290 µM) | 62.5 µg/mL (≈ 290 µM) | 3.9 µg/mL (≈ 18.1 µM) | > 10 µg/mL | > 10 µg/mL | > 10 µg/mL | > 250 µg/mL | 125 µg/mL (≈ 581 µM) | 250 µg/mL (≈ 1160 µM) | 62.5 µg/mL (≈ 290 µM) | 62.5 µg/mL (≈ 290 µM) | 31.2 µg/mL (≈ 145 µM) | 250 µg/mL (≈ 1160 µM) | 250 µg/mL (≈ 1160 µM) | 7.81 µg/mL (≈ 36.3 µM) | MFC [13]: 15.6 µg/mL (≈ 72.6 µM); MIC [13]: 7.81 µg/mL (≈ 36.3 µM); MFC [14]: 62.5 µg/mL (≈ 290 µM); MIC [14]: 31.2 µg/mL (≈ 145 µM)
CC1=CC(=O)N(CCCCc2ccccc2)C1=O | 62.5 µg/mL (≈ 257 µM) | 62.5 µg/mL (≈ 257 µM) | 31.2 µg/mL (≈ 128 µM) | 31.2 µg/mL (≈ 128 µM) | 31.2 µg/mL (≈ 128 µM) | 62.5 µg/mL (≈ 257 µM) | 62.5 µg/mL (≈ 257 µM) | 3.9 µg/mL (≈ 16 µM) | > 10 µg/mL | > 10 µg/mL | > 10 µg/mL | > 250 µg/mL | 125 µg/mL (≈ 514 µM) | 125 µg/mL (≈ 514 µM) | 62.5 µg/mL (≈ 257 µM) | 62.5 µg/mL (≈ 257 µM) | 62.5 µg/mL (≈ 257 µM) | 125 µg/mL (≈ 514 µM) | 125 µg/mL (≈ 514 µM) | 15.6 µg/mL (≈ 64.2 µM) | MFC [13]: 15.6 µg/mL (≈ 64.2 µM); MIC [13]: 3.9 µg/mL (≈ 16 µM); MFC [14]: 31.2 µg/mL (≈ 128 µM); MIC [14]: 31.2 µg/mL (≈ 128 µM)
COc1ccc(N2C(=O)C=CC2=O)cc1OC | 31.2 µg/mL (≈ 134 µM) | 15.6 µg/mL (≈ 67 µM) | 7.81 µg/mL (≈ 33.5 µM) | 7.81 µg/mL (≈ 33.5 µM) | 62.5 µg/mL (≈ 268 µM) | 62.5 µg/mL (≈ 268 µM) | 62.5 µg/mL (≈ 268 µM) | 3.9 µg/mL (≈ 16.7 µM) | > 10 µg/mL | > 10 µg/mL | > 10 µg/mL | > 250 µg/mL | 62.5 µg/mL (≈ 268 µM) | 15.6 µg/mL (≈ 67 µM) | 15.6 µg/mL (≈ 67 µM) | 15.6 µg/mL (≈ 67 µM) | 125 µg/mL (≈ 536 µM) | 125 µg/mL (≈ 536 µM) | 125 µg/mL (≈ 536 µM) | 7.81 µg/mL (≈ 33.5 µM) | MFC [13]: 7.81 µg/mL (≈ 33.5 µM); MIC [13]: 3.9 µg/mL (≈ 16.7 µM); MFC [14]: 7.81 µg/mL (≈ 33.5 µM); MIC [14]: 3.9 µg/mL (≈ 16.7 µM)

Continued by falling MIC [5], values first:

MIC [5] | MIC [6] | MIC [7] | MIC [8] | MIC [9] | MIC [10] | MIC [11] | MIC [12] | Compound | GI50 [1] | GI50 [2] | GI50 [3] | HC50 [4] | MFC [5] | MFC [6] | MFC [7] | MFC [8] | MFC [9] | MFC [10] | MFC [11] | MFC [12] | other results
62.5 µg/mL (≈ 273 µM) | 125 µg/mL (≈ 545 µM) | 15.6 µg/mL (≈ 68.2 µM) | 15.6 µg/mL (≈ 68.2 µM) | 15.6 µg/mL (≈ 68.2 µM) | 31.2 µg/mL (≈ 136 µM) | 31.2 µg/mL (≈ 136 µM) | 3.9 µg/mL (≈ 17 µM) | CC1=CC(=O)N(CCCc2ccccc2)C1=O | > 10 µg/mL | > 10 µg/mL | > 10 µg/mL | > 250 µg/mL | 125 µg/mL (≈ 545 µM) | 125 µg/mL (≈ 545 µM) | 62.5 µg/mL (≈ 273 µM) | 31.2 µg/mL (≈ 136 µM) | 31.2 µg/mL (≈ 136 µM) | 31.2 µg/mL (≈ 136 µM) | 31.2 µg/mL (≈ 136 µM) | 7.81 µg/mL (≈ 34.1 µM) | MFC [13]: 3.9 µg/mL (≈ 17 µM); MIC [13]: 1.95 µg/mL (≈ 8.5 µM); MFC [14]: 31.2 µg/mL (≈ 136 µM); MIC [14]: 15.6 µg/mL (≈ 68.2 µM)
7.81 µg/mL (≈ 26.2 µM) | 7.81 µg/mL (≈ 26.2 µM) | 3.9 µg/mL (≈ 13.1 µM) | 3.9 µg/mL (≈ 13.1 µM) | 31.2 µg/mL (≈ 105 µM) | 15.6 µg/mL (≈ 52.4 µM) | 15.6 µg/mL (≈ 52.4 µM) | 15.6 µg/mL (≈ 52.4 µM) | O=C1C(Cl)=C(Cl)C(=O)N1CCCCc1ccccc1 | > 10 µg/mL | > 10 µg/mL | > 10 µg/mL | > 250 µg/mL | 15.6 µg/mL (≈ 52.4 µM) | 15.6 µg/mL (≈ 52.4 µM) | 7.81 µg/mL (≈ 26.2 µM) | 3.9 µg/mL (≈ 13.1 µM) | 62.5 µg/mL (≈ 210 µM) | 31.2 µg/mL (≈ 105 µM) | 15.6 µg/mL (≈ 52.4 µM) | 31.2 µg/mL (≈ 105 µM) | MFC [13]: 7.81 µg/mL (≈ 26.2 µM); MIC [13]: 3.9 µg/mL (≈ 13.1 µM); MFC [14]: 7.81 µg/mL (≈ 26.2 µM); MIC [14]: 3.9 µg/mL (≈ 13.1 µM)
